Results from different studies.
Medium: Caco-2

O=C(COCc1cccnc1)C12CC3CC(CC(C3)C1)C2 — Papp A→B (20 µM): 6.3 ×10⁻⁶ cm/s
CC#Cc1cncc(-c2ccc3c(c2)[C@@]2(N=C(C)C(N)=N2)[C@]2(CC[C@H](OC)CC2)C3)c1 — Papp A→B: 34.8 ×10⁻⁶ cm/s
CC(C)NCC(O)COc1cccc2ccccc12 (stereo not shown) — Papp A→B: 46.5 ×10⁻⁶ cm/s
CO[C@@H](C[C@H]1C(C)=CC[C@@H]2[C@]3(C)C[C@H](O[C@@H]4O[C@@H](C)[C@H](OC(=O)c5cccc(O)c5)[C@@H](O[C@@H]5O[C@H](CO)[C@@H](O)[C@H](O)[C@H]5NC(C)=O)[C@H]4O)[C@@H](O)C(C)(C)[C@H]3CC[C@]21C)[C@H](N)C(=O)O.O=C(O)C(F)(F)F — Papp A→B (5 µM, 1 h): 0.01 ×10⁻⁶ cm/s
CC(C)c1cccc2c(-c3ccccc3)cc(-c3ccc(-c4ccc(C(=O)O)cc4)[nH]3)nc12 — Papp A→B: 1.61 ×10⁻⁶ cm/s
COc1cc(F)ccc1-c1ncnc(Nc2cccc(C[S@](C)(=N)=O)c2)n1 — Papp A→B (2 µM, 2 h, pH 7.2): 3.5 ×10⁻⁶ cm/s
O=C1C[C@@H](c2ccc(O[C@@H]3O[C@H](CO)[C@@H](O)[C@H](O)[C@H]3O)cc2)Oc2cc(O)ccc21 — Papp A→B (2 h): > 1 ×10⁻⁶ cm/s
Cn1c(=O)c2c(nc(S)n2C)n(C)c1=O — Papp A→B (10 µM, 2 h): 0.9 ×10⁻⁶ cm/s
O=C(O)COc1cccc(Oc2ccc(-c3noc(-c4ccc(O)cc4)n3)cc2)c1 — Papp A→B (2 h, pH 7.4): 5.3 ×10⁻⁶ cm/s
C=CC(=O)Nc1cc(Nc2nccc(-c3cn(C)c4ccccc34)n2)c(OC)cc1N(C)CCN(C)C — Papp A→B (pH 6.5): 12.5 ×10⁻⁶ cm/s
Cc1ncsc1-c1ccc(CNC(=O)[C@@H]2C[C@@H](O)CN2C(=O)[C@@H](NC(=O)C2(F)CC2)C(C)(C)C)c(OCCOCCOCCN2CCN(c3cc(-c4ccccc4O)nnc3N)CC2)c1 — Papp A→B (2 h, pH 7.2): 0.11 ×10⁻⁶ cm/s
COCCc1ccc(OCC(O)CNC(C)C)cc1 (stereo not shown) — Papp A→B: 16.6 ×10⁻⁶ cm/s
C[C@H]1O[C@@H](O[C@H]2[C@@H](O)C[C@H](O[C@H]3[C@@H](O)C[C@H](O[C@H]4CC[C@@]5(C)[C@H](CC[C@@H]6[C@@H]5C[C@@H](O)[C@]5(C)[C@@H](C7=CC(=O)OC7)CC[C@]65O)C4)O[C@@H]3C)O[C@@H]2C)C[C@H](O)[C@@H]1O — Papp A→B (10 µM, 2 h, pH 7.4): 0.11 ×10⁻⁶ cm/s
COCCc1ccc(OCC(O)CNC(C)C)cc1 (stereo not shown) — Papp A→B (pH 6.5): 13.3 ×10⁻⁶ cm/s
C[C@H]1O[C@@H](O[C@H]2[C@@H](O)C[C@H](O[C@H]3[C@@H](O)C[C@H](O[C@H]4CC[C@@]5(C)[C@H](CC[C@@H]6[C@@H]5C[C@@H](O)[C@]5(C)[C@@H](C7=CC(=O)OC7)CC[C@]65O)C4)O[C@@H]3C)O[C@@H]2C)C[C@H](O)[C@@H]1O — Papp A→B (5 µM, 1 h): 1.3 ×10⁻⁶ cm/s
Nc1cc(N2CCCCC2)nc(N)[n+]1[O-] — Papp A→B (10 µM, 2 h, pH 7.4): 4.18 ×10⁻⁶ cm/s
